Reference: ChEMBL document CHEMBL1135248, “Synthesis and evaluation of pseudopeptide analogues of a specific CXCR4 inhibitor, T140: the insertion of an (E)-alkene dipeptide isostere into the betaII'-turn moiety” (Bioorg Med Chem Lett, 2002)

Tests used:
[1] = target: T1, C-X-C chemokine receptor type 4 (Homo sapiens, UniProt P61073); experiment: (§1) Inhibitory activity based on the inhibition of [Ca2+] mobilization induced by human SDF-1alpha stimulation through C-X-C chemokine receptor type 4
Procedure, shortened: (§2)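 CHO cells transfected with CXCR4 were loaded with Fura-2-AM for 1–2 h and then pretreated with analogue. Recombinant human SDF-1α was added 3 min later. [Ca2+]i rise was measured spectrofluorometrically by a modified Fura-2 method, and IC50 was derived from inhibition of mobilization. Values are the mean of two experiments.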

[2] = target: T1, C-X-C chemokine receptor type 4; experiment: as §1; procedure, shortened: as §2; remark: listed apart in the source

T1 sequence (P61073 whole entry): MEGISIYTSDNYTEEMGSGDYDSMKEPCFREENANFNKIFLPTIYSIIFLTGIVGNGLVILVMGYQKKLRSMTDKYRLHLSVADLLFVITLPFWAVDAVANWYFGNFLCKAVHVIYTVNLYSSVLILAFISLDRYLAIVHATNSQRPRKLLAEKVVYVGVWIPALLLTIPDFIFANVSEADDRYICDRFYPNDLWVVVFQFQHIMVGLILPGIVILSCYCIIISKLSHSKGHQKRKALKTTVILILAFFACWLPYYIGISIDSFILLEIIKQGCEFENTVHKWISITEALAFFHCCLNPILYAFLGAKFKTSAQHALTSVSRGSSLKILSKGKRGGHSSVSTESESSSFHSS

IC50 [1]: 27 nM
IC50 [2]: 30 nM
SMILES: C[C@H]1/C=C\[C@@H](CCCCN)NC(=O)[C@H](CCCCN)NC(=O)[C@H](CCCNC(=N)N)NC(=O)[C@H](Cc2ccc(O)cc2)NC(=O)[C@@H](NC(=O)[C@H](Cc2c[nH]c3ccccc23)NC(=O)[C@H](CCCNC(=N)N)NC(=O)[C@@H](N)CCCN=C(N)N)CSSC[C@@H](C(=O)N[C@@H](CCCNC(=N)N)C(=O)O)NC(=O)[C@H](CCCNC(N)=O)NC(=O)[C@H](CCCNC(=N)N)NC(=O)[C@H](Cc2ccc(O)cc2)NC1=O
